The test system of series [1] is MEFs, CHO and DT40 cell lines lacking RAD51C; cancer cells lacking ALKBH3. Particulars: cited from earlier work.
The test system of series [2] is PC-3 cells. Kind of series: Cell survival assay. Format: cell-based, human. Particulars: MTT, MMS 50–400 μM, 48 h. The procedure, abridged: (§1)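 Stable shRNA-knockdown cells (luciferase shRNA as control) seeded at 5000 per well in triplicate. MMS (0, 50, 100, 200, 300, 400 μM) was given continuously for 48 h. Medium was then replaced with 0.5 mg/ml MTT for 4 h at 37°C in the dark, formazan solubilised and A570 read. Percent viability given as mean ± SD from four experiments.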

Series [3] has as its system PC-3 cells. Kind of series: Calcein-AM viability assay, PC-3. Particulars: MMS 400 μM, 48 h; knockdown of RAD51C, ALKBH3, or both. Format: cell-based, human. The procedure, abridged:
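PC-3 cells grown in Ham's F-12 GlutaMAX with 10% FBS at 37°C and 5% CO₂. Stable shRNA knockdown made by electroporation and 1 μg/ml puromycin selection for 30 days; the control shRNA targets luciferase. After MMS, cells were stained 30 min at 37°C with 2 μM Calcein AM in PBS and imaged by inverted fluorescence microscope. Percent MMS-induced cytotoxicity was plotted.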

Series [4] has as its system NCI-H23 cells. Kind of series: Cell survival assay. Format: cell-based, human. The conditions noted are these: MTT, MMS 50–400 μM, 48 h. The procedure, abridged: as §1
In series [5] the test system is NCI-H23 cells. Kind of series: Calcein-AM viability assay, NCI-H23. Format: cell-based, human. The conditions noted are these: MMS 400 μM, 48 h; knockdown of RAD51C, ALKBH3, or both. An outline of the steps:
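NCI-H23 cells grown in DMEM with 10% FBS at 37°C and 5% CO₂. Stable shRNA knockdown made by electroporation and 1 μg/ml puromycin selection for 30 days; the control shRNA targets luciferase. After MMS, cells were stained 30 min at 37°C with 2 μM Calcein AM in PBS and imaged by inverted fluorescence microscope. Percent MMS-induced cytotoxicity was plotted.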

The test system of another series is PC3 cells. Description: Immunofluorescence of 3meC, PC3. Format: cell-based, human. The conditions noted are these: 48 h. An outline of the steps: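 Stable RAD51C and/or ALKBH3 shRNA-knockdown PC3 cells were grown on chamber slides with MMS, then fixed in 4% formaldehyde (15 min, RT). DNA was denatured in 1.5 M HCl for 30 min and neutralised with sodium borate pH 8.5. Cells were permeabilised (0.1% Triton X-100), blocked (1% BSA), stained with anti-3meC overnight at 4°C, then Alexa-594 secondary, with DAPI counterstain. Signal was quantified as mean ± SE of three independent assays by Student's t-test.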

Series [6] addresses T1, ALKBH3 (Homo sapiens, UniProt Q96Q83).
T1 sequence (Q96Q83 1-286): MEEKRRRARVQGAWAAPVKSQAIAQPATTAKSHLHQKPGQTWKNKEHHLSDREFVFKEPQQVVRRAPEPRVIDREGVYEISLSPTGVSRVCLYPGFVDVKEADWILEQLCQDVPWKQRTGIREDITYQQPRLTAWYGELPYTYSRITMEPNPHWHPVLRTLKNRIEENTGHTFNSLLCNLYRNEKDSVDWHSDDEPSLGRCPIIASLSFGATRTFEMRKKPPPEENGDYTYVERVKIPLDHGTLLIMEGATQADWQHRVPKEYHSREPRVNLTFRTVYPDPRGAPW
Kind of series: Yeast two-hybrid with ALKBH3. Format: binding. The conditions noted are these: strain pJ69-4A; growth on dropout plates and lacZ reporter. The procedure, abridged:
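Full-length ALKBH2 or ALKBH3 fused to Gal4 binding domain (pGBKT7) was co-transformed with Gal4 activation domain (pACT2) fusions of RAD51, RAD51B, RAD51C, RAD51D, XRCC2 or XRCC3, or empty vectors. Transformants were selected on SD -Leu -Trp plates at 30°C for 2–3 days, then spotted on -His (triple) or -His -Ade (quadruple) dropout plates. lacZ was scored qualitatively by X-gal filter assay.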

The next series concerns RAD51B. Description: Yeast two-hybrid with RAD51B. The format is binding, human. Particulars: pGBKT7-RAD51C or pGBKT7-RAD51CΔ42-52.
Series [7] has as its target T1, ALKBH3. Description: Demethylation assay by dot-blot analysis, 3′-tailed DNA. Format: biochemical. The conditions noted are these: ALKBH3 0.4 μM, RAD51C or RAD51CΔ42–52 8 μM, 3′-tailed DNA 8 μM, anti-3meC antibody.
For another series, the system named is RAD51. Description: Yeast two-hybrid with RAD51. The conditions noted are these: pGBKT7-RAD51C or pGBKT7-RAD51CΔ42-52. The format is binding, human.
Another series deals with XRCC3. Kind of series: Yeast two-hybrid with XRCC3. Format: binding, human. Particulars: pGBKT7-RAD51C or pGBKT7-RAD51CΔ42-52.
The subject of series [8] is mutant ALKBH3 (H191A, D193A and H257A). Description: Demethylation assay with mutant ALKBH3. The format is biochemical, human. The conditions noted are these: mutant ALKBH3 0.2 μM, RAD51C 4.0 μM.
A further series deals with GST-ALKBH3. Description: GST pull-down of His-RAD51C constructs. The format is binding, human. Particulars: 150 μg GST-ALKBH3, ∼100 μg His-protein, room temperature, 2 h; MNase. An outline of the steps:
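His-RAD51C, full-length or Δ42–52, was expressed in E. coli BL21-CodonPlus(DE3)-RIL (1 mM IPTG, 16°C, 18 h) and purified on Ni-NTA. It was incubated with GST-ALKBH3 bound to glutathione beads in 25 mM Tris pH 7.5, 1 mM CaCl₂ and 500 mM NaCl, with 10 U micrococcal nuclease. In competition runs, RAD51C 42–52 or 33–41 peptide was added at 50, 250 or 500 μM. Bound protein was detected by SDS-PAGE and anti-6xHis western blot.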

Series [9] addresses T1, ALKBH3. Description: Steady-state. Format: biochemical.
Series [10] has as its target T1, ALKBH3. Description: Co-immunoprecipitation. Particulars: for co-immunoprecipitation of endogenous ALKBH3: NCI-H23 and PC-3, Flag-HA-RAD51C constructs. The format is binding.
Series [11] concerns the target T1, ALKBH3. Kind of series: Demethylation assay by direct detection of formaldehyde. Format: biochemical.
For a further series, the system named is RAD51D. Kind of series: Yeast two-hybrid with RAD51D. Particulars: pGBKT7-RAD51C or pGBKT7-RAD51CΔ42-52. The format is binding, human.
The subject of series [12] is NCI-H23 cells. Kind of series: Immunofluorescence of 3meC, NCI-H23. The format is cell-based, human. The conditions noted are these: stable RAD51C knockdown NCI-H23, MMS 400 μM, 48 h; at least 50 cells counted. An outline of the steps: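 RNAi-resistant Flag-HA-RAD51C, wild-type or Δ42–52, was electroporated into stable RAD51C-knockdown cells 24 h before MMS. Cells were fixed in formaldehyde, denatured in HCl, then co-stained for anti-HA (recombinant protein) and anti-3meC, with DAPI. Images were taken by fluorescence microscopy and signals quantified.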

The mark [13] stands for this setting: combined RAD51C and ALKBH3 knockdown.
The mark [14] stands for this setting: stable RAD51C and ALKBH3 knockdown.
Where [15] appears, read: 3′-tailed DNA 0.6–9.6 μM, ALKBH3 0.2 μM, RAD51C or RAD51CΔ42–52 4 μM, FDH-coupled.
The mark [16] stands for this setting: HEK-293T, Flag-HA-RAD51C constructs and Myc-ALKBH3 co-expressed, anti-Flag.

For the molecule `COS(C)(=O)=O` [MMS, methyl methanesulphonate], the MMS sensitivity entry in series [1] was “MMS sensitivity”. For the same molecule, the “cell survival, combined knockdown” value with PC-3 cells [2] (setting [13]) and with NCI-H23 cells [4] (setting [13]) was “severe cell survival defect” in each case. The cell proliferation result in the series on PC-3 cells [2] (setting [14]) and with NCI-H23 cells [4] (setting [14]) was “significantly affected” each time. The “MMS sensitivity (Calcein-AM)” value with PC-3 cells [3] and in the series with NCI-H23 cells [5] was “MMS sensitive” throughout. Moreover, the “3meC accumulation in nucleus” value in the series with PC3 cells (MMS 400 μM, ALKBH3 knockdown) is given as “a number of cells showed 3meC accumulation in the nucleus”; in the series on PC3 cells (MMS 400 μM, combined RAD51C and ALKBH3 knockdown), 3meC accumulation in the nucleus in a manner epistatic with ALKBH3 knockdown. Also, in the series with PC3 cells (MMS 400 μM, RAD51C knockdown), the “3meC level, effect less than ALKBH3 knockdown” value was approximately 50%. The “3meC signal in nucleus” value in the series on PC3 cells (MMS 400 μM, control shRNA) is listed as “no visible signal for 3meC were detected in the nucleus”.
Usually Km stands for the substrate concentration at which the rate is half of its maximum. “RAD51C: human RAD51 paralogue, recombinant or expressed (tag-less, His-tag or Flag-HA)”: the “yeast two-hybrid interaction with ALKBH3” value in the series with ALKBH3 [6] is “robust interaction”. The “yeast two-hybrid interaction with RAD51B” value in the series on RAD51B is “interacted strongly”. For the same molecule, the “effect on 3meC level” value in the series with ALKBH3 [7] is on record as “reduction in the levels of 3meC in 3′-tailed DNA was higher compared to the ALKBH3 alone”. Further, the “yeast two-hybrid interaction with RAD51” value in the series on RAD51 is recorded as “weak interaction”. The “yeast two-hybrid interaction with XRCC3” value in the series with XRCC3 was “interacted strongly”. The “effect on mutant ALKBH3 activity” value in series [8] is given as “indistinguishable from the mutant ALKBH3 alone”. The “pull-down by GST-ALKBH3” value with GST-ALKBH3 is reported as “could be pulled down by GST-ALKBH3”. In the series with ALKBH3 [9] (setting [15]), the Michaelis-Menten constant (Km) worked out at 1.7 µM and the kcat/KM is 2.6 min^-1μM^-1. Moreover, the “Vmax” value with ALKBH3 [9] (3′-tailed DNA, RAD51C 4 μM with ALKBH3 0.2 μM) was “increased the Vmax for ALKBH3 reaction”. The “co-immunoprecipitation of ALKBH3” value in the series with ALKBH3 [10] (setting [16]) is “ALKBH3 was immunoprecipitated with RAD51C”. Also, the “co-immunoprecipitation of endogenous ALKBH3” value with ALKBH3 [10] (anti-Flag) is “immunoprecipitated endogenous ALKBH3 in both the cell lines”. For the same molecule, the “co-immunoprecipitation of ALKBH3” value with ALKBH3 [10] (PC-3, endogenous proteins, anti-RAD51C antibody) is listed as “ALKBH3 could indeed be immunoprecipitated with RAD51C”. For the same molecule, the “effect of ATP exclusion or ATP-γ-S on RAD51C stimulation” value with ALKBH3 [11] (ALKBH3 0.2 μM, RAD51C 4.0 μM) is listed as “did not affect the results”. In addition, the “formaldehyde release, RAD51C only” value with ALKBH3 [11] (RAD51C without ALKBH3) is recorded as “did not result in any formaldehyde release”. The “yeast two-hybrid interaction with RAD51D” value with RAD51D is given as “weak interaction”.

B1: RAD51CΔ42–52 (protein)
chain: MRGKTFRFEMQRDLVSFPLSPAVRVKLVSAGFQTAEELLEVSKAEALETLQIIRRECLTNKPRYAGTSESHKKCTALELLEQEHTQGFIITFCSALDDILGGGVPLMKTTEICGAPGVGKTQLCMQLAVDVQIPECFGGVAGEAVFIDTEGSFMVDRVVDLATACIQHLQLIAEKHKGEEHRKALEDFTLDNILSHIYYFRCRDYTELLAQVYLLPDFLSEHSKVRLVIVDGIAFPFRHDLDDLSLRTRLLNGLAQQMISLANNHRLAVILTNQMTTKIDRNQALLVPALGESWGHAATIRLIFHWDRKQRLATLYKSPSQKECTVLFQIKPQGFRDTVVTSACSLQTEGSLSTRKRSRDPEEEL
modifications: left off: Gal4 activation domain, end not stated, kept
With B1, the “yeast two-hybrid interaction with ALKBH3” value with ALKBH3 [6] is reported as “completely abolished”. Besides, the “yeast two-hybrid interaction with RAD51B” value in the series on RAD51B is recorded as “interacted strongly”. Further, the “effect on 3meC level” value with ALKBH3 [7] is given as “could not result in any significant reduction in the levels of 3meC compared to ALKBH3 alone”. Moreover, the “yeast two-hybrid interaction with RAD51” value with RAD51 is recorded as “weak interaction”. Moreover, the “yeast two-hybrid interaction with XRCC3” value in the series on XRCC3 is recorded as “interacted strongly”. In addition, the “pull-down by GST-ALKBH3” value with GST-ALKBH3 is “could not be pulled down by GST-ALKBH3”. In addition, the “3meC signal increase after mutant expression” value with PC3 cells (stable RAD51C knockdown PC3, MMS 400 μM, at least 50 cells counted) was “at least 50%”; in the series with NCI-H23 cells [12], “at least 50%”. Further, the kcat/KM in the series with ALKBH3 [9] (setting [15]) amounted to 1.42 min^-1μM^-1. Also, in the series with ALKBH3 [10] (setting [16]), the “co-immunoprecipitation of ALKBH3” value is “not with RAD51CΔ42–52”. Further, in the series with ALKBH3 [10] (anti-Flag), the “co-immunoprecipitation of endogenous ALKBH3” value is “significantly reduced amount of endogenous ALKBH3 was immunoprecipitated”. The “yeast two-hybrid interaction with RAD51D” value in the series with RAD51D is recorded as “weak interaction”.

These data come from paper PMC7145530 (Nucleic Acids Research, 2019).
